Screening results (PubChem BioAssay)
XiGFP reactiv: reactivates the inactive X chromosome in mouse fibroblasts | activation, % at 7.58 µM | XiGFP mouse fibroblasts, % GFP-positive cells imaging, 3 d; cells co-treated with 5-aza-dC sensitizer; scaled so ellipticine positive control = 100% | actives 0.055% (n = 360,000);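 active = mean normalized replicate activation at least 10% and every replicate at or above 10%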;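 note: 0% = median of on-plate neutral control wells and 100% = ellipticine 6 µM median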
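Schedule: 3 d treatment, 15 min room-temperature fixation; system: 68-5-11 XiGFP fibroblast line; buffer or medium: DMEM plus 5-aza-dC sensitizer; control set: ellipticine 6 µM positive control; compound: one concentration, pinned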
E-selectin induc: induces E-selectin expression in human endothelial cells. P16581. HUVEC E-selectin immunofluorescence imaging; normalized: neutral wells 0, TNF-alpha wells 100. activation, % at 7.58 µM. actives 0.37% (n = 260,000);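 active = mean E-selectin-positive cell signal at least 10% of the positive control, reached in at least 60% of replicates, without over 20% cell loss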
Target sequence (P16581 whole entry, looked up): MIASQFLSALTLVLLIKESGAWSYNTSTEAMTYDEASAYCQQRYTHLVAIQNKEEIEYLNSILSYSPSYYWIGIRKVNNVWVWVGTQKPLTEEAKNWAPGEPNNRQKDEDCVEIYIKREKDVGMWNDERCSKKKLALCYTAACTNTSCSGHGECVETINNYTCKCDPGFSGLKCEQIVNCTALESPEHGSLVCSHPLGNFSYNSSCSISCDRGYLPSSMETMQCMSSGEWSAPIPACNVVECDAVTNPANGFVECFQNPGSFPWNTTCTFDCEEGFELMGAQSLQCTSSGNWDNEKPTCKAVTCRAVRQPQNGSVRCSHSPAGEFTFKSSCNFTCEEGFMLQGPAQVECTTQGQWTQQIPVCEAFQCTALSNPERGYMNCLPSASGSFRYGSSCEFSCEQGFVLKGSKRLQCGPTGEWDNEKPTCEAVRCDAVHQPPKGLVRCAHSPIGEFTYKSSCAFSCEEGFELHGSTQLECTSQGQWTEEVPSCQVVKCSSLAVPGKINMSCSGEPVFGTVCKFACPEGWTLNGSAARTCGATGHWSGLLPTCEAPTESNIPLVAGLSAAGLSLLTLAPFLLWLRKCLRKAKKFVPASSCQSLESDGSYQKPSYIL
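material = human umbilical vein endothelial cells (HUVEC), E-selectin induction | quantity = 3,000 cells/well | medium = EGM-2 growth medium on 0.1% gelatin-coated wells | technique = immunofluorescence imaging | read-out basis = % PE-positive cells | control set = TNF-alpha positive control, DMSO neutral control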
CFTR F508del cor: CFTR F508del correction in bronchial cells | activity (quench increase), % at 7.58 µM | AID 720511 | actives 0.36% (n = 350,000) | CFBE cells, YFP halide quenching; stimulated with forskolin plus potentiator P3; % fluorescence drop versus neutral controls;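 active = mean added fluorescence quench of at least 8% versus neutral control, with both replicates also reaching 8%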;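 note: cells transiently co-express mutant CFTR-F508del with the halide-sensitive YFP; corrector assay measuring rescue of mutant channel to the surface after 24 h compound exposure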
The depositor's hits bear a star. An excerpt weighted towards active compounds, which were near 0.61% of everything screened.

For C[C@H]1CN([C@@H](C)CO)C(=O)CCCn2cc(nn2)CO[C@H]1CN(C)S(=O)(=O)c1ccc(Oc2ccccc2)nc1 the results were XiGFP reactiv 1, E-selectin induc 0 and CFTR F508del cor -1.
For CCCCn1nc(NC(=O)CC(C)C)c2cc3cc(OC)ccc3nc21 the results were XiGFP reactiv 0, E-selectin induc 56* and CFTR F508del cor -3.
`C=CCN1C(=O)[C@@]2(O[C@@H](CCn3cc([C@H](O)c4ccccc4)nn3)[C@H]([Si](C)(C)c3ccc(OC)cc3)[C@H]2C)c2cc(N3CCOC3=O)ccc21` gave CFTR F508del cor 12*.
Screening Cc1ccc(NC(=O)c2ccc(Br)o2)c([N+](=O)[O-])c1 returned XiGFP reactiv 0 and CFTR F508del cor -3.
Cc1cccc(N2CCN(C(=O)c3c(-c4ccccc4)noc3C)CC2)c1C was read as XiGFP reactiv 0, E-selectin induc 1 and CFTR F508del cor 15*.
`CCN1/C(=C\c2ccc3cc(C)ccc3[n+]2CC)Sc2cc(C)c(C)cc21` gave XiGFP reactiv 77* and CFTR F508del cor 62*.
For O=C(Nc1ccccc1F)N1C[C@H]2[C@@H](c3ccccc31)[C@H](CO)N2C(=O)Nc1ccccc1 the results were XiGFP reactiv 0, E-selectin induc 0 and CFTR F508del cor 2.
For COc1ccc(OC)c2nc3c(C(=O)NCCN(C)C)cccc3nc12 the results were XiGFP reactiv 0, E-selectin induc 4 and CFTR F508del cor 7.
`O=C(C1=NN[C@@H]2C(=O)N(c3ccccc3C(F)(F)F)C(=O)[C@H]12)c1cnccn1` gave XiGFP reactiv 0, E-selectin induc 27* and CFTR F508del cor -1.
Cc1ccc(-c2cnc3c(c2)C(=O)N([C@@H](C)CO)C[C@H](C)[C@@H](CN(C)C(=O)c2ccncc2)O3)cc1 was read as XiGFP reactiv 0, E-selectin induc 0 and CFTR F508del cor -3.
For C[C@@H]1CN([C@@H](C)CO)C(=O)c2cccc(NS(=O)(=O)c3cccs3)c2O[C@H]1CN(C)C(=O)NC1CCCCC1 the results were XiGFP reactiv -1, E-selectin induc -3 and CFTR F508del cor 1.
O=C(N/N=C/c1cccs1)c1n[nH]c2c1CCCC2 was read as XiGFP reactiv 0, E-selectin induc 75* and CFTR F508del cor 0.
c1ccc(COc2cccc(CN3CCCCC3)c2)cc1 was read as XiGFP reactiv 0 and CFTR F508del cor 3.
Screening C[C@@H]1CN([C@H](C)CO)S(=O)(=O)c2ccc(-c3cccc(C(=O)N(C)C)c3)cc2O[C@H]1CN(C)C returned XiGFP reactiv 1, E-selectin induc 0 and CFTR F508del cor 1.
Screening COc1ccc(NC(=O)N[C@@H]2CC[C@@H](CC(=O)NC3CCCCC3)O[C@H]2CO)cc1 returned XiGFP reactiv 1, E-selectin induc 0 and CFTR F508del cor -2.
Screening CC(=O)O[C@H]1C(=O)[C@@]2(C)[C@H]([C@H](OC(=O)c3ccccc3)[C@]3(O)C[C@H](OC(=O)[C@H](O)[C@@H](NC(=O)c4ccccc4)c4ccccc4)C(C)=C1C3(C)C)[C@]1(OC(C)=O)CO[C@@H]1C[C@@H]2O returned XiGFP reactiv 0, E-selectin induc 2 and CFTR F508del cor 4.
Screening COc1ccc(N=C2NC(=O)/C(=C/c3ccc(O)c(OC)c3)S2)cc1 returned XiGFP reactiv 0 and E-selectin induc -1.
For Cc1cccc(NC(=O)Cc2ccc(NC3=NC4CS(=O)(=O)CC4S3)cc2)c1 (centres undefined) the results were XiGFP reactiv 1, E-selectin induc 5 and CFTR F508del cor -5.
Screening Cc1noc(C)c1NC(=O)N(C)C[C@H]1Oc2c(NC(=O)Nc3ccc(C(F)(F)F)cc3)cccc2C(=O)N([C@H](C)CO)C[C@H]1C returned CFTR F508del cor -2.
Screening COc1ccccc1/C=N\NC(=O)c1ccc(COc2ccc(C)c(C)c2)o1 returned XiGFP reactiv 0, E-selectin induc 48* and CFTR F508del cor 2.
`COc1ccccc1NC(=O)CSc1nnc(Cc2cccs2)n1C` gave XiGFP reactiv 0, E-selectin induc 2 and CFTR F508del cor 2.
`CCCNC(=O)C[C@@H]1CC[C@@H]2[C@H](COc3ccc(NC(=O)Nc4ccccc4F)cc3C(=O)N2C)O1` gave XiGFP reactiv 0, E-selectin induc 0 and CFTR F508del cor -1.
For CCc1ccc(OCc2n[nH]c(=S)n2C(C)CCCC(C)C)cc1 (centres undefined) the results were XiGFP reactiv 0 and CFTR F508del cor 17*.
`N#C[C@@H]1[C@@H](c2ccc(C3=CCCC3)cc2)[C@@H](CO)N1c1nc(-c2ccccc2)cs1` gave XiGFP reactiv 0, E-selectin induc 0 and CFTR F508del cor -2.
CO[C@H]1CN(C)C(=O)c2cc(NC(=O)Nc3ccc(Cl)cc3)ccc2OC[C@H](C)NC[C@@H]1C was read as XiGFP reactiv 0, E-selectin induc 0 and CFTR F508del cor 3.
Cc1onc(-c2ccccc2Cl)c1C(=O)N1CCCC1 was read as XiGFP reactiv 0 and CFTR F508del cor -2.
`CCCC(=O)N1CC2(CN(C(=O)C3CCC3)C2)c2c(n(C)c3cc(OC)ccc23)[C@@H]1CO` gave XiGFP reactiv 0, E-selectin induc 0 and CFTR F508del cor 1.
`O=C(NC[C@H]1[C@@H](c2ccccc2)[C@@H](CO)N1CC1CCCC1)c1ccccc1` gave XiGFP reactiv 0, E-selectin induc 0 and CFTR F508del cor -2.
`COc1ccc2c3c(n(C)c2c1)[C@@H](CO)N(C(=O)Cc1ccccc1)CC31CN(C(=O)Cc2ccccc2)C1` gave XiGFP reactiv 0, E-selectin induc 0 and CFTR F508del cor -1.
`Cc1ccc(S(=O)(=O)N(C)C[C@@H]2Oc3ccc(NC(=O)NC4CCCCC4)cc3C(=O)N([C@H](C)CO)C[C@H]2C)cc1` gave XiGFP reactiv 0, E-selectin induc 1 and CFTR F508del cor 2.
`C[C@@H]1CN([C@H](C)CO)C(=O)c2cccc(NC(=O)C3CC3)c2O[C@@H]1CN(C)Cc1ccccc1` gave XiGFP reactiv 0, E-selectin induc 72* and CFTR F508del cor 0.
`C/C(=N\NC(=O)c1cc(C(C)C)[nH]n1)c1ccncc1` gave XiGFP reactiv 0, E-selectin induc 2 and CFTR F508del cor 1.
O=C(Nc1ccccc1N1CCCC1)C1=COCCO1 was read as XiGFP reactiv 0 and CFTR F508del cor 1.
Screening COc1ccccc1Cc1c(-c2ccc(Cl)cc2)nc2ccc(Br)cn12 returned XiGFP reactiv 0 and CFTR F508del cor 10*.
For O=C(Nc1cccc(F)c1)N1CCCCN2[C@@H](CO)[C@H](c3ccc(C#CC4CC4)cc3)[C@@H]2C1 the results were XiGFP reactiv 0, E-selectin induc -1 and CFTR F508del cor 8.6*.
